Data as given in ChEMBL document CHEMBL1122506, “Cardiac-slowing amidines containing the 3-thioindone group. Potential antianginal agents” (1983).

Tests used:
[1] = test system: Canis familiaris; experiment: Dose required to achieve 50 % of maximal cardiac slowing in triazine tachycardia test in conscious dog; format: functional, Canis lupus familiaris
Method in brief: (§1)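 Triazine tachycardia in conscious dogs: carotid artery and jugular vein catheterized with heparinized saline; 18 h after surgery, triazine vasodilator U20388 12 mg/kg po; about 1 h later, dog in sling with arterial pressure and ECG monitored. Test agent infused iv at 0.8 (mg/kg)/min to 30 mg/kg total. D50 = dose giving 50% of maximal slowing in that animal; ΔHR50 = heart-rate change at D50; CS index = %ΔHR50/D50.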

[2] = test system: Canis familiaris; experiment: Myocardial depression rating in anesthetized, ganglion-blocked dog; Weak activity.
[3] = test system: Canis familiaris; experiment: Change in heart rate at the above D50 dose in conscious dogs; format: functional, Canis lupus familiaris; method in brief: as §1
[4] = species: Canis familiaris; experiment: Percent decrease from initial heart rate (percent delta HR50/HR0 x 100) in dogs; format: functional, Canis lupus familiaris; method in brief: as §1
[5] = species: Canis familiaris; experiment: Cardiac slowing index was measured for potency and efficacy; format: functional, Canis lupus familiaris; method in brief: as §1
[6] = species: Canis familiaris; experiment: Relative activity (fraction of the most active compound 24) was determined; format: functional, Canis lupus familiaris
[7] = test system: Canis familiaris; experiment: Myocardial depression in anesthetized, ganglion-blocked dog; Moderate activity.
[8] = test system: Canis familiaris; experiment: Evaluated for the heart rate at dose 2.5 mg/kg in 4 animals by glucagon-induced tachycardia test; format: functional, Canis lupus familiaris
[9] = test system: Canis familiaris; experiment: Evaluated for the heart rate at dose 5.0 mg/kg in 4 animals by aminophylline-induced sinus tachycardia test; format: functional, Canis lupus familiaris
[10] = test system: Canis familiaris; experiment: Evaluated for the heart rate at dose 0.5 mg/kg in 4 animals by poldine tachycardia test; format: functional, Canis lupus familiaris
Method in brief: (§2)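 Poldine tachycardia: dogs prepared surgically as in the triazine method; poldine methyl sulfate 0.5 mg/kg iv, then 30 min later test agent in increasing doses (0.5/1.0/2.5 mg/kg) at 30-min intervals; read-out is the maximum percent decrease in heart rate at each dose.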

[11] = test system: Canis familiaris; experiment: Evaluated for the heart rate at dose 2.5 mg/kg in 4 animals by aminophylline-induced sinus tachycardia test; format: functional, Canis lupus familiaris
[12] = test system: Canis familiaris; experiment: Evaluated for the heart rate at dose 1.0 mg/kg in 4 animals by aminophylline-induced sinus tachycardia test; format: functional, Canis lupus familiaris
[13] = test system: Canis familiaris; experiment: Evaluated for the heart rate at dose 1.0 mg/kg in 4 animals by glucagon-induced tachycardia test; format: functional, Canis lupus familiaris
[14] = test system: Canis familiaris; experiment: Evaluated for the heart rate at dose 1.0 mg/kg in 4 animals by poldine tachycardia test; format: functional, Canis lupus familiaris; method in brief: as §2
[15] = test system: Canis familiaris; experiment: Evaluated for the heart rate at dose 2.5 mg/kg in 4 animals by poldine tachycardia test; format: functional, Canis lupus familiaris; method in brief: as §2

SMILES | D50 [1] | MD [2] | Delta HR50 [3] | Delta HR50 [4] | CS index [5] | Relative activity [6] | MD [7] | Max decrease in heart rate [8] | Max decrease in heart rate [9] | Max decrease in heart rate [10] | Max decrease in heart rate [11] | Max decrease in heart rate [12] | Max decrease in heart rate [13] | Max decrease in heart rate [14] | Max decrease in heart rate [15]
COc1ccc2[nH]cc(SCC/N=C3\CCCN3C)c2c1 | 2.3 mg/kg | 2 | -39 beats min-1 | 17.8% | 7.7 | 0.24 |  |  |  |  |  |  |  |  | 
Cc1[nH]c2ccccc2c1SCCNC1=NCCN1C | 2.6 mg/kg | 2.5 | -37 beats min-1 | 19.5% | 7.5 | 0.23 |  |  |  |  |  |  |  |  | 
CN1CCC/C1=N\CCSc1cn(CC2CC2)c2ccccc12 | 1.4 mg/kg | 2.5 | -60 beats min-1 | 25.5% | 18.2 | 0.57 |  |  |  |  |  |  |  |  | 
C=CCCn1cc(SCC/N=C2\CCCN2C)c2ccccc21 | 1.1 mg/kg |  | -33 beats min-1 | 16.2% | 14.7 | 0.46 | 3 |  |  |  |  |  |  |  | 
C#CCn1cc(SCC/N=C2\CCCN2C)c2ccccc21 | 1.1 mg/kg | 2.5 | -46 beats min-1 | 21.6% | 19.6 | 0.61 |  |  |  |  |  |  |  |  | 
C#CCn1cc(CC/N=C2/CCCN2C)c2ccccc21 | 1.5 mg/kg |  | -47 beats min-1 | 22.3% | 14.9 | 0.46 | 3 |  |  |  |  |  |  |  | 
CN1CCC/C1=N/CCc1cn(Cc2ccccc2)c2ccccc12 | 2.6 mg/kg |  | -52 beats min-1 | 24.3% | 9.3 | 0.29 |  |  |  |  |  |  |  |  | 
CN1CCC/C1=N\CCCCSc1c[nH]c2ccccc12 | 2 mg/kg |  | -42 beats min-1 | 20% | 10 | 0.31 | 3 |  |  |  |  |  |  |  | 
CN1CCC/C1=N\CCSc1cn(Cc2ccccc2)c2ccccc12 |  |  |  |  |  |  | 3 |  |  |  |  |  |  |  | 
COCCn1cc(SCC/N=C2\CCCN2C)c2ccccc21 | 1.5 mg/kg |  | -33 beats min-1 | 17.6% | 11.7 | 0.37 | 2.5 |  |  |  |  |  |  |  | 
CCn1cc(SCCCC/N=C2\CCCN2C)c2ccccc21 | 0.7 mg/kg |  | -33 beats min-1 | 16% | 22.8 | 0.71 | 3.5 |  |  |  |  |  |  |  | 
CN1CCCN=C1NCCSc1c[nH]c2ccccc12 | 6.4 mg/kg |  | -38 beats min-1 | 20% | 3.1 | 0.1 |  |  |  |  |  |  |  |  | 
CN1CCCC/C1=N\CCSc1c[nH]c2ccccc12 | 3 mg/kg | 2.5 | -51 beats min-1 | 22.4% | 7.5 | 0.23 |  |  |  |  |  |  |  |  | 
C=C(C)Cn1cc(SCC/N=C2\CCCN2C)c2ccccc21 | 4.4 mg/kg | 2.5 | -42 beats min-1 | 20% | 4.5 | 0.14 |  |  |  |  |  |  |  |  | 
C=CCN1CCC/C1=N\CCSc1c[nH]c2ccccc12 | 0.7 mg/kg |  | -22 beats min-1 | 12.4% | 17.7 | 0.55 |  |  |  |  |  |  |  |  | 
CCc1ccc2[nH]cc(SCC/N=C3\CCCN3C)c2c1 | 8.6 mg/kg |  | -21 beats min-1 | 15.5% | 1.8 | 0.06 |  |  |  |  |  |  |  |  | 
Cc1[nH]c2ccccc2c1SCC/N=C1\CCCCN1C | 2 mg/kg |  | -24 beats min-1 | 14.3% | 7.1 | 0.22 | 3 |  |  |  |  |  |  |  | 
CC(C)n1cc(SCC/N=C2\CCCN2C)c2ccccc21 | 1 mg/kg | 2 | -31 beats min-1 | 19.1% | 19.1 | 0.6 |  | 39% | 47% | 15% | 33% | 16% | 23% | 38% | 55%
CN1CCC/C1=N/CCCSc1c[nH]c2ccccc12 | 3.8 mg/kg |  | -46 beats min-1 | 20.4% | 5.4 | 0.17 | 3 |  |  |  |  |  |  |  | 

SMILES | D50 [1] | MD [2] | Delta HR50 [3] | Delta HR50 [4] | CS index [5] | Relative activity [6] | MD [7] | Max decrease in heart rate [8] | Max decrease in heart rate [9] | Max decrease in heart rate [10] | Max decrease in heart rate [11] | Max decrease in heart rate [12] | Max decrease in heart rate [13] | Max decrease in heart rate [14] | Max decrease in heart rate [15]
Cc1[nH]c2ccc(Cl)cc2c1SCC/N=C1\CCCN1C | 2.3 mg/kg |  | -33 beats min-1 | 17.2% | 7.5 | 0.23 | 3 |  |  |  |  |  |  |  | 
C#CCn1c(C)c(SCC/N=C2\CCCN2C)c2ccccc21 | 5.5 mg/kg |  | -20 beats min-1 | 18.5% | 3.4 | 0.11 |  |  |  |  |  |  |  |  | 
CN1CCC/C1=N\CCSc1cn(C2C=CCCC2)c2ccccc12 (configuration not stated) | 1.9 mg/kg |  | -52 beats min-1 | 20.8% | 10.9 | 0.34 | 3.5 |  |  |  |  |  |  |  | 
CCN1CC(CC/N=C2\CCCN2C)c2ccccc21 (configuration not stated) | 3.3 mg/kg | 2 | -45 beats min-1 | 18.4% | 5.6 | 0.17 |  |  |  |  |  |  |  |  | 
CN1CCN=C1NCCSc1c[nH]c2ccccc12 | 2.9 mg/kg | 2 | -38 beats min-1 | 19.9% | 6.9 | 0.22 |  |  |  |  |  |  |  |  | 
CN1CCN=C1NCCc1c[nH]c2ccccc12 | 9.7 mg/kg | 2 | -47 beats min-1 | 20.5% | 2.1 | 0.06 |  |  |  |  |  |  |  |  | 
C=CCn1cc(SCC/N=C2\CCCN2C)c2ccccc21 | 1 mg/kg | 2 | -52 beats min-1 | 22.2% | 22.2 | 0.69 |  |  |  |  |  |  |  |  | 
C=CCn1cc(CC/N=C2/CCCN2C)c2ccccc21 | 1.2 mg/kg |  | -26 beats min-1 | 14.7% | 12.2 | 0.38 |  |  |  |  |  |  |  |  | 
CN1CCC/C1=N\CCSc1c[nH]c2ccc(Cl)cc12 | 3.5 mg/kg | 2 | -32 beats min-1 | 16.2% | 4.6 | 0.14 |  |  |  |  |  |  |  |  | 
CC(=NCCSc1c[nH]c2ccccc12)N(C)C | 2 mg/kg | 2 | -50 beats min-1 | 23% | 11.5 | 0.36 |  |  |  |  |  |  |  |  | 
Cc1c(SCC/N=C2\CCCN2C)c2ccccc2n1C | 0.9 mg/kg |  | -21 beats min-1 | 12.5% | 13.9 | 0.43 | 3.5 |  |  |  |  |  |  |  | 
CN1CCC/C1=N/CCc1c[nH]c2ccccc12 | 3.4 mg/kg | 2 | -28 beats min-1 | 16% | 4.7 | 0.15 |  |  |  |  |  |  |  |  | 
c1ccc2c(SCCNC3=NCCC3)c[nH]c2c1 | 3.7 mg/kg |  | -51 beats min-1 | 23% | 6.2 | 0.19 |  |  |  |  |  |  |  |  | 
CN1CCC/C1=N\CCSc1cn(Cc2ccco2)c2ccccc12 | 2.6 mg/kg |  | -42 beats min-1 | 22.4% | 8.6 | 0.27 | 3.5 |  |  |  |  |  |  |  | 
CN1CCC/C1=N\CCSc1cn(C2CCCC2)c2ccccc12 | 2.7 mg/kg |  | -40 beats min-1 | 21% | 7.8 | 0.24 | 3 |  |  |  |  |  |  |  | 
c1ccc(N2CCC/C2=N\CCSc2c[nH]c3ccccc23)cc1 | 0.6 mg/kg | 2.5 | -40 beats min-1 | 19.2% | 32 | 1 |  |  |  |  |  |  |  |  | 
CC(CSc1c[nH]c2ccccc12)/N=C1\CCCN1C (configuration not stated) | 2.7 mg/kg |  | -46 beats min-1 | 24% | 8.9 | 0.28 | 3.5 |  |  |  |  |  |  |  | 
CN1CCCCC/C1=N\CCSc1c[nH]c2ccccc12 | 14.1 mg/kg |  | -38 beats min-1 | 18.5% | 1.3 | 0.04 |  |  |  |  |  |  |  |  | 
